# Test results: article PMC5466536 (British Journal of Pharmacology, 2017)
# Where “and” joins values, the source holds several entries; their conditions need not be identical. Identical values can stand only once.
# Columns and labels:
# Systemic blood pressure = format: in vivo, Sprague–Dawley rats; details: rats
# Method in brief: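 Oral dosing after IA induction, vehicle 0.5% methylcellulose. Blood pressure measured in conscious rats by tail-cuff, without anaesthesia. Systolic, mean and diastolic values each taken as the mean of at least three measurements.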
# [1] = test system: intracranial aneurysm (IA); test: Rat IA model, histological analysis of induced IAs; format: in vivo, Sprague–Dawley rats; details: for growth (size) of induced IAs: KRP‐203 0.01 and BAF312 0.3 mg·kg^−1 daily
# Method in brief: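 IA induced at the right ACA-OA bifurcation, contralateral to carotid ligation. Rats randomized and given test compound p.o. (suspended in 0.5% methylcellulose) throughout. Specimens prepared at 12 weeks; 5 μm sections immunostained. Aneurysm size and infiltrating macrophage number assessed.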
# [2] = test system: THP‐1 cells across HCtAEC monolayer; test: Trans‐endothelial migration assay; format: cell-based, human; details: MCP‐1 100 ng·mL^−1, 3 h
# Method in brief: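 HCtAECs (10^5 per well) grown overnight on Transwell inserts (5.0 μm pore) in growth medium. Compound in serum-free defined medium, or vehicle (0.1% DMSO), added to both compartments. At the same time, THP-1 cells (5 × 10^5) added above and MCP-1 (100 ng·mL−1) below. After 3 h at 37°C, migrated cells quantified by ATP luminescence. Antagonist co-added with 100 nM agonist; duplicates.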
# [3] = test system: lymphocytes / monocytes in peripheral blood; test: Peripheral blood lymphocyte and monocyte count in rat IA model; format: in vivo, Sprague–Dawley rats; details: rats
# Method in brief: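 Oral dosing after IA induction. Agonist suspended in 0.5% methylcellulose; antagonist suspended in 5% arabic gum and given twice daily. Peripheral lymphocyte and monocyte counts taken after the dosing period (4 weeks for the antagonist).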
# hS1P1 = details: S1P2, S1P3, S1P4 versus S1P1/S1P5; ref Yamamoto et al., 2014; cited from earlier work
# [4] = Plasma concentration of ASP4058 in rat aneurysm model; format: in vivo, rats
# Method in brief: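 Rats dosed orally at 0.01 mg·kg−1 for 12 weeks. Plasma collected just before and 1, 2, 4, 8 and 24 h after the last dose. Plasma separated by centrifugation and stored at −20°C or lower. Samples prepared by protein precipitation and quantified by HPLC–tandem mass spectrometry.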
# [5] = rats, oral, 14 days at 0.1 mg·kg^−1; ref Yamamoto et al., 2014; cited from earlier work
# [6] = target: S1P1 receptors expressed on HCtAEC (Homo sapiens, UniProt P21453); test: S1P1 receptor internalization assay; format: cell-based; details: mean ± SEM, n = 5
# Method in brief: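 HCtAECs (10^5 per well) seeded overnight, then exposed for 1 h at 37°C to test compound diluted in serum-free defined medium. Cells washed in ice-cold PBS and detached with Accutase. Staining with mouse anti-S1P1 (30 min on ice), then PE anti-mouse IgG; IgG2b isotype control; dead cells excluded by 7-AAD or SYTOX Blue. Isotype-subtracted geoMFI normalized to vehicle, expressed as % of control.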
# [7] = test system: IA walls at ACA‐OA bifurcation; test: In vivo vascular permeability assay; parameters: species or system Sprague–Dawley rats; details: day 7, BAPN
# Method in brief: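 Rats after IA induction, with 3-aminopropionitrile to facilitate formation, dosed p.o. once daily from just after surgery; vehicle 0.5% methylcellulose. On day 7, under deep anaesthesia, Evans blue (45 mg·kg−1) injected intra-arterially via the right common carotid (proximal side clamped), then 4% paraformaldehyde perfusion. Age-matched Sprague–Dawley rats served as controls. Frozen sections imaged confocally (ex 620/em 680 nm); stained area thresholded, particles >4 pixel square counted.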
# [8] = target: S1P1 receptors in HCtAECs (Homo sapiens, UniProt P21453); test: cAMP assay; format: cell-based
# Method in brief: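 HCtAECs seeded at 2 × 10^4 per well and kept overnight. Test compound diluted in HBSS (pH 7.2) containing 5 mM HEPES (pH 7.5), 0.1% fatty-acid-free BSA and 0.5 mM IBMX. Cells stimulated with 1 μM forskolin plus compound for 20 min at 37°C. Lysis in HEPES/CaCl2/Triton X-100 buffer; cAMP measured with a LANCE cAMP kit. Duplicates.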
# HCtAEC monolayer = test: Permeability assay; format: cell-based, human; details: for effect on the ASP4058‐mediated inhibition of endothelial permeability: ASP4058 100 nM, TASP0277308 pretreated 1 h, EHop‐016 30 min
# Method in brief: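 HCtAECs (10^5 per well) grown overnight on collagen-coated Transwell inserts (0.4 μm pore) in growth medium, then overnight in serum-free defined medium. Compound or vehicle (0.1% DMSO) added to both compartments for 1 h. 250 μg·mL−1 FITC-dextran (2000 kDa) then added to the upper compartment; diffusion into the lower compartment read after 1 h (ex 490/em 520 nm). Antagonist pretreatment 1 h or Rac inhibitor 30 min, before 100 nM agonist. Duplicates, 37°C.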
# [9] = test system: intracranial aneurysm (IA); test: Non‐human primate model of IAs; format: in vivo; details: Macaca fascicularis, 0.1 mg·kg^−1 once daily, 52 weeks, n = 3
# Method in brief: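 Female Macaca fascicularis (11 years old, 3.4 kg average), held under a 12 h light–dark cycle. IAs induced by two-step surgery at a 2 week interval. Test compound given once daily. At 52 weeks, five intracranial bifurcation sites per animal examined for IA formation, scored as breakage of the lamina elastica.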
# THP‐1 cells = test: Chemotaxis assay; format: cell-based, human; details: 100 nM ASP4058, MCP‐1 10 ng·mL^−1, 3 h
# Method in brief: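 Migrated-cell Transwell assay (5.0 μm pore) without an endothelial layer. Test compound diluted in RPMI 1640 with 0.1% fatty-acid-free BSA; compound or vehicle (0.1% DMSO) added to both compartments. THP-1 cells (5 × 10^5 per well) added to the upper and MCP-1 (10 ng·mL−1) to the lower compartment simultaneously. After 3 h at 37°C, migrated cells quantified by ATP-based luminescence; duplicates.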
# [10] = KRP‐203 0.01 or BAF312 0.3 mg·kg^−1, 4 weeks after IA induction
# [11] = p.o., 12 weeks after IA induction
# [12] = TASP0277308 100 or 300 mg·kg^−1 p.o. twice daily, 4 weeks
# [13] = rats, TASP0277308 100 or 300 mg·kg^−1 p.o. twice daily, 4 weeks, BAPN
# Chain of S1P1 receptors expressed on HCtAEC (P21453 whole entry): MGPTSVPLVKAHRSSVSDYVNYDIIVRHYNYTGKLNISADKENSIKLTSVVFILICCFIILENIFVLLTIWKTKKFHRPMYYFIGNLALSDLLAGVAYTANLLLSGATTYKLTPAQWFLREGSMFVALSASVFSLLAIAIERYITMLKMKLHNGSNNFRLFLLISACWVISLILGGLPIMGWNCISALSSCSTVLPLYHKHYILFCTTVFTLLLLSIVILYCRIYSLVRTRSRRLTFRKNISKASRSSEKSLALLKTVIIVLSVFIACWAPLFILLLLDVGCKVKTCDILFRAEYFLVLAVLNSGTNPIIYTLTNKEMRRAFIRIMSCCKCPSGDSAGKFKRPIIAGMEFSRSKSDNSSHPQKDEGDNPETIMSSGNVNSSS
# Chain of S1P1 receptors in HCtAECs (P21453 whole entry): as above
structure (smiles),measurement,setting,value
"Cl.NC(CO)(CO)CCc1ccc(Sc2cccc(OCc3ccccc3)c2)cc1Cl [KRP‐203, 2‐amino‐2‐[2‐(4‐{[3‐(benzyloxy)phenyl]sulfanyl}‐2‐chlorophenyl)ethyl]propane‐1,3‐diol hydrochloride, reference compound]",systemic blood pressure,Systemic blood pressure; [10],without influencing
same,growth (size) of induced IAs,"[1]; rats, 4 weeks, BAPN",significantly suppressed the growth
"CCCCCCCCc1ccc(CCC(N)(CO)CO)cc1.Cl [fingolimod, 2‐amino‐2‐[2‐(4‐octylphenyl)ethyl]propane‐1,3‐diol hydrochloride, reference compound]",systemic blood pressure,Systemic blood pressure; fingolimod for 4 weeks after IA induction,without influencing
same,size of IAs induced,"[1]; rats, fingolimod daily during whole period, 4 weeks, BAPN",significantly exacerbated the IA size
"CCc1cc(/C(C)=N/OCc2ccc(C3CCCCC3)c(C(F)(F)F)c2)ccc1CN1CC(C(=O)O)C1 [BAF312, 1‐{4‐[(1E)‐N‐{[4‐cyclohexyl‐3‐(trifluoomethyl)benzyl]oxy}ethanimidoyl]‐2‐ethylbenzyl}azetidine‐3‐carboxylic acid, reference compound]",systemic blood pressure,Systemic blood pressure; [10],without influencing
same,growth (size) of induced IAs,"[1]; rats, 4 weeks, BAPN",significantly suppressed the growth
"C[C@H](Oc1ccc(-c2nc(-c3ccc4[nH]cnc4c3)no2)cc1C(F)(F)F)C(F)(F)F.Cl [ASP4058, 5‐{5‐[3‐(trifluoromethyl)‐4‐{[(2S)‐1,1,1‐trifluoropropan‐2‐yl]oxy}phenyl]‐1,2,4‐oxadiazol‐3‐yl}‐1H–benzimidazole hydrochloride]",blood pressure,"Systemic blood pressure; ASP4058 0.1 mg·kg^−1 started 1 week after induction, measured at 7 weeks",without affecting the blood pressure
same,systemic blood pressure,Systemic blood pressure; ASP4058 p.o. for 12 weeks after IA induction,without significantly influencing
same,MCP‐1‐induced trans‐endothelial migration of THP‐1 cells,[2],concentration‐dependently inhibited
same,peripheral lymphocyte number,"[3]; ASP4058 0.01 mg·kg^−1 p.o., 12 weeks",did not decrease
same,monocyte count in peripheral blood,"[3]; ASP4058 p.o., 12 weeks after IA induction",without significantly influencing
same,dose at which the decrease in lymphocyte count reached a plateau,[3]; [11],0.1 mg/kg
same,dose suppressing the lymphocyte number in peripheral blood,[3]; [11],higher than 0.03 mg·kg^−1
same,potency for other S1P receptor subtypes relative to S1P1 and S1P5 (times less),hS1P1,at least 100 times
same,"Plasma concentration, 4 h","[4]; 0.01 mg·kg^−1, 12 weeks, 4 h after last administration, mean ± SEM, n = 3",8.8 ± 1.6 nM
same,"Plasma concentration, 24 h","[4]; 0.01 mg·kg^−1, 12 weeks, 24 h after last administration, mean ± SEM, n = 3",4.5 ± 0.6 nM
same,"Plasma concentration, Pre","[4]; 0.01 mg·kg^−1, 12 weeks, just before last administration, mean ± SEM, n = 3",5.4 nM and 5.4 ± 0.7 nM
same,concentration at 1 h,"[4]; plasma, oral, 0.01 mg·kg^−1",6.3 ± 0.9 nM
same,concentration at 2 h,"[4]; plasma, oral, 0.01 mg·kg^−1",4.9 ± 1.6 nM
same,concentration at 4 h,"[4]; plasma, oral, 0.01 mg·kg^−1",8.8 nM
same,concentration at 8 h,"[4]; plasma, oral, 0.01 mg·kg^−1",7.9 ± 1.4 nM
same,concentration at 24 h,"[4]; plasma, oral, 0.01 mg·kg^−1",4.5 nM
same,plasma concentration at the maximum,[5],16.4 ± 0.463 ng/mL
same,plasma concentration at the maximum (equivalent),[5],37.1 ± 1.05 nM
same,"S1P1 receptor expression level on HCtAECs (surface, δ geoMFI)","[6]; 100 nM ASP4058, 1 h",86 ± 14 % of control
same,"S1P1 receptor expression level on HCtAECs (surface, δ geoMFI)","[6]; 1000 nM ASP4058, 1 h",23 ± 4.3 % of control
same,Evans blue leakage (stained area) at the ACA‐OA bifurcation after IA induction,"[7]; rats, 0.1 mg·kg^−1 p.o. once daily",almost complete suppression
same,Evans blue leakage (stained area) at the ACA‐OA bifurcation after IA induction,"[7]; rats, 0.01, 0.1 mg·kg^−1 p.o. once daily",dose‐dependently ameliorated
same,IC50,[8],2.1 nM
same,leakage of FITC‐dextran (2000 kDa) across the endothelial monolayer,"HCtAEC monolayer; 10 nM ASP4058, 1 h treatment, 1 h diffusion, concentration‐dependent",statistically significant inhibition
same,IA formation compared with the vehicle‐treated group,[9],tended to be suppressed
same,IA development measured by the size of the IA induced,"[1]; rat model, p.o. during entire period of IA induction, 12 weeks",dose‐dependently suppressed IA development
same,incidence of IAs,"[1]; rat model, p.o. during whole period, 12 weeks",did not affect the incidence
same,dose at which the suppressive effect on the size of the IA was observed,"[1]; rat model, p.o., 12 weeks",0.01 mg/kg
same,macrophage infiltration in the lesion,"[1]; rat model, p.o., 12 weeks after induction",inhibited the macrophage infiltration
same,expression of MCP‐1 in the IA lesion,"[1]; rats, ASP4058 0.03 mg·kg^−1, immunostaining",almost completely suppressed
same,IA‐associated degenerative change of the media (thinning of smooth muscle layer),"[1]; rats, ASP4058 0.03 mg·kg^−1, α‐SMA staining, 12 weeks",ameliorated the IA‐associated degenerative change of the media
same,enlargement of pre‐existing aneurysm,"[1]; rats, ASP4058 0.1 mg·kg^−1 once daily started 1 week after IA induction, examined at 7 weeks, BAPN",significantly inhibited the enlargement
same,MCP‐1‐dependent migration (chemotaxis) of THP‐1 cells without HCtAEC monolayer,THP‐1 cells,failed to inhibit
CCn1c2ccccc2c2cc(Nc3ccnc(NCCCN4CCOCC4)n3)ccc21 [EHop‐016],effect on the ASP4058‐mediated inhibition of endothelial permeability,HCtAEC monolayer,ameliorated the effect of ASP4058 on permeability
"CCn1c(Oc2cccc(N3CCN(C)CC3)c2)nnc1[C@@H](C)NS(=O)(=O)c1ccc(Cl)c(Cl)c1 [TASP0277308, 3,4‐dichloro‐N‐[(1R)‐1‐{4‐ethyl‐5‐[3‐(4‐methylpiperazin‐1‐yl)phenoxy]‐4H‐1,2,4‐triazol‐3‐yl}ethyl]benzenesulfonamide, reference compound]",systemic blood pressure,Systemic blood pressure; [12],without influencing
same,peripheral lymphocyte count,[3]; [12],potently decreased
same,peripheral monocyte count,[3]; [12],without influencing
same,effect on the ASP4058‐mediated inhibition of endothelial permeability,HCtAEC monolayer,reversed
same,macrophage infiltration in IA lesions,[1]; [13],did not suppress
same,size of the IA,[1]; [13],did not suppress either the macrophage infiltration in IA lesions or reduce the size
